In the library only some 2.3% were active in any assay of this set; here they are far more common.
HCV NS3 hel inh: blocks Hepatitis C virus NS3 helicase unwinding. NS3 helicase DNA unwinding, Cy5 molecular beacon fluorescence. inhibition, % at 10.9 µM. 290,000 compounds, 0.56% hits;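 active = inhibition above the mean of all tested compounds plus 3 SD, set per campaign, cut at about 35% in these data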;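 note: 0% = DMSO wells and 100% = thioflavine S control wells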
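Assay system – hepatitis C virus NS3 helicase domain fragment enzyme · Buffer or medium – MOPS pH 6.5, MgCl2, DTT, Tween20, BSA · Reagent – Cy5/quencher beacon DNA duplex and ATP to start · Compound – single 10.9 µM dose · Timing – 1 h at 25 °C · Technique – Cy5 beacon fluorescence read at start and 1 h · Measure – % inhibition of unwinding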
EBNA-1 inhibitor: blocks EBNA-1 binding to DNA. EBNA-1 DNA binding, fluorescence polarization. inhibition, % at 14.8 µM. 300,000 compounds, 0.34% hits. AID 1950; in the data active = inhibition above about 28%
EBV gp42 block: inhibitors of Epstein-Barr virus glycoprotein 42. Q1HVG2. Fluorescence polarization binding assay, mP read-out. inhibition, % (tested at 21.74 µM). 220,000 compounds, 0.42% hits; in the data active = inhibition above about 50%
Target sequence (Q1HVG2 whole entry, looked up): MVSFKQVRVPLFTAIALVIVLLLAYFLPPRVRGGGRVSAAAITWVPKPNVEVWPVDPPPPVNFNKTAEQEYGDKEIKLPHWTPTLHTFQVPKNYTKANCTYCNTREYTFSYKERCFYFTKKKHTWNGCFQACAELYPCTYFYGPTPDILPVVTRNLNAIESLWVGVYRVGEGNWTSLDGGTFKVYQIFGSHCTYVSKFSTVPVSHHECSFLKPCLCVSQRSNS
ZTA counter: counter-screen for EBNA-1 inhibitors: inhibitors of Epstein-Barr virus ZTA; 320,000 compounds, 0.15% hits; P03206; ZTA-DNA binding, fluorescence polarization; inhibition, % at 11 µM; in the data active = inhibition above about 33%
Target sequence (P03206 whole entry, looked up): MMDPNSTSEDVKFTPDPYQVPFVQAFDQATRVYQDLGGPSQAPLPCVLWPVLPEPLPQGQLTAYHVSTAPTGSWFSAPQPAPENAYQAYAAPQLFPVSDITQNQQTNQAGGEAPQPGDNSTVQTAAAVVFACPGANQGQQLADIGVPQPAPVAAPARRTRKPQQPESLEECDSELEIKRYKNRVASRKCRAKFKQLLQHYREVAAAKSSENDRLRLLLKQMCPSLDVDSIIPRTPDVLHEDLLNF
HCV core dimer: HCV core protein dimerization inhibition | TR-FRET GST/Flag-core106 dimerization, 1536-well | inhibition, % at 5 µM | 300,000 compounds, 0.33% hits | AID 1899;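 active = inhibition above the mean of all tested compounds plus 3 SD, set per screening campaign, cut at about 45% in these data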
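Assay system: GST-tagged and Flag-tagged HCV core protein residues 1-106 / Times: compound-protein-antibody incubation 4 h at 22.5 °C / Signal: time-resolved FRET, ex 340 nm, em 617 and 671 nm / Evaluation: % inhibition based on acceptor/donor emission ratio / Benchmarks: wells lacking GST-core106 and wells with excess unlabelled core106 / Repeats: singlicate, one well per compound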
GPR7 antag: human neuropeptides B/W receptor 1 antagonism; inhibition, % at 4.4 µM; GPR7-expressing cells, fluorescence antagonist assay; 290,000 compounds, 1.1% hits; P48145; in the data active = inhibition above about 16%, passing the limit was not always enough;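 note: cells stimulated with the agonist NPW; 0% = agonist with vehicle and 100% = vehicle without agonist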
Target sequence (P48145 whole entry, looked up): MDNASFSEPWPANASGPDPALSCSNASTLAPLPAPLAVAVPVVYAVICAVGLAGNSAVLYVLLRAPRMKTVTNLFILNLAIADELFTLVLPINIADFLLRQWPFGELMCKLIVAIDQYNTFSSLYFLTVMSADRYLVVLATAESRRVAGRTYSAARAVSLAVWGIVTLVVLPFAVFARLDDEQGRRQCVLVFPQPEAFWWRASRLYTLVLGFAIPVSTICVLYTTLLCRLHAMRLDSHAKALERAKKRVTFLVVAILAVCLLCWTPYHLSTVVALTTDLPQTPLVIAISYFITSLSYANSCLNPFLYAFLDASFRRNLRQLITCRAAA
NS3 helicase cf: HCV NS3 helicase inhibition, confirmation assay. inhibition, % at 10.9 µM. NS3 helicase DNA unwinding, Cy5 molecular beacon fluorescence. AID 1943. 1,600 compounds, 31% hits. shares compounds with HCV NS3 hel inh;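 active = inhibition above the mean of all tested compounds plus 3 SD, cutoff set per campaign, cut at about 36% in these data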
FID counter trip: counter-screen for HCV NS3 helicase inhibitors: DNA intercalator displacement; shares compounds with HCV NS3 hel inh; DNA fluorescent intercalator displacement, fluorescence; inhibition, % at 7.9 µM; 1,600 compounds, 4% hits; in the data active = inhibition above about 37%;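 note: 0% = vehicle and 100% = reference compound; higher means more displacement of ethidium bromide from the DNA hairpin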
DNA FID DR: displaces fluorescent intercalator from DNA, HCV helicase counter-screen; fluorescent intercalator displacement from DNA, fluorescence; 120 tested, under 10 active; shares compounds with HCV NS3 hel inh; AID 2172; IC50, µM
GPR7 antag conf: human GPR7 antagonism, confirmation assay. shares compounds with GPR7 antag. GPR7-expressing cells, calcium fluorescence antagonist mode. inhibition, % at 4.4 µM. 2,400 compounds, 52% hits; in the data active = inhibition above about 24%;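 note: stimulated with the GPR7 agonist NPW; 0% = agonist plus vehicle and 100% = vehicle alone without agonist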
MCHR1 antagonist: counter-screen for GPR7 antagonists: antagonists of human MCHR1; shares compounds with GPR7 antag; MCHR1-expressing cells, fluorescence antagonist assay; inhibition, % at 4.4 µM; 2,400 compounds, 62% hits; AID 2148; in the data active = inhibition above about 22%;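 note: 0% = vehicle with agonist and 100% = vehicle without agonist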
EBNA-1 confirm: EBNA-1 (EBV) inhibition, confirmation; shares compounds with EBNA-1 inhibitor; Recombinant EBNA-1 DBD, Cy5-DNA fluorescence polarization; inhibition, % at 14.8 µM; 830 compounds, 35% hits; AID 2292;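 active = mean inhibition across replicates above a set limit taken from the earlier primary screen, cut at about 28% in these data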;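 note: plate controls were EBNA-1 protein with DMSO for no effect and wells lacking EBNA-1 for full effect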
ZTA DNA inh trip: counter-screen for EBNA-1 inhibitors: Epstein-Barr virus ZTA inhibitors, triplicate | shares compounds with EBNA-1 inhibitor | Zta-ZRE DNA binding, Cy5 fluorescence polarization | inhibition, % at 11.1 µM | 830 tested, under 10 active | AID 2328;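 active = mean inhibition over triplicates above a set limit taken from the primary EBNA-1 screen, cut at about 37% in these data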;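 note: purified full length Zta protein with Cy5 labeled ZRE DNA probe; 0% = Zta with DMSO and 100% = wells lacking Zta protein; inhibitors lower polarization by freeing the labeled DNA probe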
Zta DNA confirm: EBV ZTA DNA binding inhibition, confirmation. shares compounds with ZTA counter. 320 compounds, 30% hits. Zta-ZRE DNA binding, fluorescence polarization. AID 2361. inhibition, % at 11.1 µM;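 active = mean inhibition across triplicate runs above the hit threshold derived for the original primary screen, cut at about 33% in these data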;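 note: 0% = Zta with DMSO and 100% = wells lacking Zta protein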
EBNA-1 counter: counter-screen for ZTA inhibitors: EBNA-1 DNA binding inhibition. shares compounds with ZTA counter. fluorescence polarization. inhibition, % at 14.8 µM. 320 tested, under 10 active
The depositor's hits bear a star; i = inactive; . = no result shown. Unless noted, the rule behind the calls is not given here.

SMILES | HCV NS3 hel inh | EBNA-1 inhibitor | EBV gp42 block | ZTA counter | HCV core dimer | GPR7 antag | NS3 helicase cf | FID counter trip | Zta DNA confirm | EBNA-1 counter | others
CC(C)COP(=O)(OCC(C)C)C(Nc1ccccc1)c1ccccc1 (centres undefined) | -5 | 1 | -2 | 2 | 0 | 7 | . | . | . | .
N#C/C(=C/c1ccc(-c2cc(C(=O)O)cc(C(=O)O)c2)o1)c1nc2ccccc2s1 | 36* | -5 | -115 | 61* | -4 | -6 | 82* | -15 | 25 | -1
O=C1/C(=C\c2cc(Cl)c(O)c(Cl)c2)SC(=S)N1Cc1ccccc1 | 41* | . | . | . | . | 60* | 66* | 34 | . | . | GPR7 antag conf=100*;MCHR1 antagonist=111*
O=C(/C(=N/N=C/c1ccc(O)c(O)c1O)c1ccccc1)c1ccccc1 | 49* | 39* | -12 | 4 | 33 | -6 | 1 | 27 | . | . | EBNA-1 confirm=-6;ZTA DNA inh trip=1
Cc1cc(C)nc(OC(C(=O)O)C(OCCc2ccccc2)(c2ccccc2)c2ccccc2)n1 (centres undefined) | 37* | 28* | . | 2 | 25 | -9 | 107* | 8 | . | . | EBNA-1 confirm=2;ZTA DNA inh trip=6
Cc1cc(C(=O)O)ccc1-n1c(C)ccc1C | 78* | 23 | -10 | 55* | -9 | -7 | 90* | -26 | 57* | 9
CSc1nc(-c2cccs2)c(C#N)c(=O)[nH]1 | 1 | 10 | -3 | 7 | 10 | -9 | . | . | . | .
Cc1cccc(N2CCN(C(=O)c3ccc(Cl)c(NC4=NC5CS(=O)(=O)CC5S4)c3)CC2C)c1 (centres undefined) | -5 | -4 | . | -31 | 10 | -8 | . | . | . | .
CCOC(=O)C1Nc2ccc(C(=O)O)cc2C2C=CCC12 (centres undefined) | 54* | 5 | . | 60* | 0 | -11 | 67* | -16 | 23 | -13
CCc1c(O)nc(SCC(=O)Nc2nc3ccccc3s2)n(C2CCCCC2)c1=O | 7 | 8 | -8 | 9 | 1 | -10 | . | . | . | .
COc1ccccc1/C=C1\SC(=S)N(NS(=O)(=O)c2ccc(C)cc2)C1=O | 41* | 31* | . | -2 | 5 | 7 | 71* | -12 | . | . | EBNA-1 confirm=-1;ZTA DNA inh trip=12
Cc1ccc2c(c1)C(=O)C(=O)N2CC(=O)Nc1ccc(N2CCOCC2)cc1 | 8 | -9 | -6 | -6 | -2 | 1 | . | . | . | .
CN1C(=O)N(CC(=O)N2CCN(S(=O)(=O)c3ccc(Cl)s3)CC2)C(=O)C12CCCCC2 | . | . | . | -23 | . | . | . | . | . | .
N=c1c2c(-c3ccccc3)c(-c3ccccc3)n(Cc3ccccc3)c2ncn1CCCn1ccnc1 | -83 | 5 | -20 | -9 | 0 | -3 | . | . | . | .
Nc1c(O)ccc2c1C(=O)c1ccccc1C2=O | 43* | 9 | 146* | 40* | -155 | -6 | 11 | 27 | 35* | 6
O=C(CCC1CCCN(C(=O)c2ccc3c(c2)OCO3)C1)N1CCN(c2ccccn2)CC1 (centres undefined) | 4 | 4 | -16 | 8 | 2 | -8 | . | . | . | .
Cc1ccc(-c2ccc(C3C(C#N)=C(N)Oc4n[nH]c(C)c43)o2)cc1 (centres undefined) | 40* | 4 | 10 | 4 | -1 | 26* | -25 | 8 | . | . | GPR7 antag conf=49*;MCHR1 antagonist=72*
O=C(NCCNC(=O)c1cc(OCC(F)(F)F)ccc1OCC(F)(F)F)Nc1ccccc1 | -14 | 5 | -30 | 12 | 5 | -10 | . | . | . | .
O=C(CN1CCOc2ccccc21)NC1CCCCCCC1 | 62* | 13 | . | -2 | -1 | 25* | -16 | -27 | . | . | GPR7 antag conf=7;MCHR1 antagonist=5
O=C(CN1C(=O)NC2(CCc3ccccc32)C1=O)NCCc1ccccc1 (centres undefined) | . | . | . | -12 | . | . | . | . | . | .
Nc1c(C(=O)NC2CC2)sc2nc3c(c(-c4ccco4)c12)CC/C3=C/c1ccco1 | 69* | 46* | 104* | 11 | 104* | -9 | 99* | 3 | . | . | DNA FID DR=i;EBNA-1 confirm=-2;ZTA DNA inh trip=15
CC(C)Cn1c(-c2csc3c2CCCC3)n[nH]c1=S | -2 | 11 | -14 | -4 | -2 | 1 | . | . | . | .
O=C(Nc1ccc(Cl)cc1)Nc1ccc(Cl)c(Cl)c1 | . | . | . | 10 | . | . | . | . | . | .
O=C(C(Cc1ccccc1)n1cccc1)N1CCN(Cc2ccccc2)CC1 (centres undefined) | 42* | -6 | -13 | -6 | 11 | 25* | -9 | 14 | . | . | GPR7 antag conf=21;MCHR1 antagonist=12
Cn1c(CCN2CCN(c3ccccn3)CC2)nc2cc(NC(=O)COc3ccc([N+](=O)[O-])cc3)ccc21 | 38* | 2 | . | 38* | 7 | 7 | 9 | 10 | 21 | -1
SMILES | HCV NS3 hel inh | EBNA-1 inhibitor | EBV gp42 block | ZTA counter | HCV core dimer | GPR7 antag | NS3 helicase cf | FID counter trip | Zta DNA confirm | EBNA-1 counter | others
O=C1C(=Cc2ccc(Br)o2)C(=O)c2ccccc21 | 45* | 2 | 65* | 52* | 9 | -6 | 85* | 28 | 51* | 13
CCCCC(=O)Nc1nnc(S(=O)(=O)N2CCCCCC2)s1 | 8 | 3 | . | -22 | -4 | 5 | . | . | . | .
COC(=O)c1ccccc1Oc1ccc(NC(=O)C(C)(C)CCl)cc1 | 0 | -1 | 7 | -5 | -2 | -13 | . | . | . | .
CC(C(=O)O)N1C(=O)/C(=C/C=C/c2ccco2)SC1=S (centres undefined) | 51* | 26 | . | 58* | 75* | -6 | 81* | 2 | 73* | 9
O=C(O)c1cccc(-n2cccc2/C=C/[N+](=O)[O-])c1 | 41* | -4 | 2 | 56* | 0 | -15 | 41* | 13 | 16 | -8
CC(=O)Nc1ccc(NC(=O)CCn2nnc3ccccc32)cc1 | -9 | 3 | -22 | -8 | -4 | -12 | . | . | . | .
